Structures are written as SMILES. Active and inactive are the calls of the source. The rule behind the calls is not given here.

The test system of data set [1] is Mus musculus. Nature of the data set: Antipsychotic activity in AMPH-induced hyperactivity C57BL/6J mouse model assessed as reduction in amphetamine-induced hyper-locomotion at 20 mg/kg, ip preincubated for 15 mins followed by AMPH addition measured after 90 mins. In kind it is functional, organism-based.
The target of data set [2] is T1, 5-hydroxytryptamine receptor 2C (Homo sapiens) (UniProt P28335).
T1 sequence (whole entry): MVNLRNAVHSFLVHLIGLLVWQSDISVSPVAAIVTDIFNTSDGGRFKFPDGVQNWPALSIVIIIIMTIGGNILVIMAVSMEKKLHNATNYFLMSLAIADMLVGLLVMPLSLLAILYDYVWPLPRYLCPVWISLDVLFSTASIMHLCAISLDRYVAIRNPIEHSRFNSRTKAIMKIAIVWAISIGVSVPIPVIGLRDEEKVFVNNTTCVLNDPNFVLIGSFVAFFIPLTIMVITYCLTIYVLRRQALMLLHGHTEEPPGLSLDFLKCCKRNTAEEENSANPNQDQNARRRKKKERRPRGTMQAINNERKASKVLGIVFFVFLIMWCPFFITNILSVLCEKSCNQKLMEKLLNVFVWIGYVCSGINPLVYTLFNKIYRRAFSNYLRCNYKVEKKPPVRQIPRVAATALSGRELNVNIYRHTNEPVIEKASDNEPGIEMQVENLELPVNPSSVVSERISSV
Nature of the data set: Agonist activity at tTA containing TEV cleavage site-fused 5-HT2C-INI receptor isoform (unknown origin) expressed in TEV-fused beta-arrestin2 expressing HEK cells assessed as induction of beta-arrestin2 recruitment after 20 hrs by Tango assay relative to serotonin. In kind it is cell-based. In a few lines:
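HTLA cells (HEK cells with TEV-fused β-arrestin-2 and tTA-driven luciferase) transfected with tTA-fused 5-HT2C-INI receptor carrying a TEV site. Luminescence read after 20 min lysis at room temperature. Normalized to % 5-HT and fitted sigmoidally. NA means no activity up to 10 μM. Mean of n = 3.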

The target in a further data set is CYP3A4 (Homo sapiens, UniProt P08684). Nature of the data set: in vitro. To be noted: liver microsomes, probe midazolam.
The subject of data set [3] is Mus musculus. Nature of the data set: Antipsychotic activity in AMPH-induced hyperactivity C57BL/6J mouse model assessed as reduction in amphetamine-induced hyper-locomotion at 10 mg/kg, ip preincubated for 15 mins followed by AMPH addition measured after 90 mins. In kind it is functional, organism-based.
Another data set addresses CYP2D6 (Homo sapiens, UniProt P10635). Nature of the data set: in vitro. To be noted: liver microsomes, probe dextromethorphan.
Data set [4] has as its target 5-HT2A receptor (Homo sapiens, UniProt P28223). Nature of the data set: Agonist activity at human 5-HT2A receptor expressed in Flp-IN HEK293 cells assessed as induction of calcium flux measured every second for 5 mins by Fluo-4 dye based FLIPR assay relative to serotonin. Format: cell-based. To be noted: Flp-IN HEK293 cells expressing human 5-HT2A receptor. Background: Calcium assays in cells follow changes in intracellular calcium, usually with a dye or a luminescent sensor.

The target of a further data set is T2, CYP1A2 (Homo sapiens, UniProt P05177).
T2 sequence (P05177 whole entry): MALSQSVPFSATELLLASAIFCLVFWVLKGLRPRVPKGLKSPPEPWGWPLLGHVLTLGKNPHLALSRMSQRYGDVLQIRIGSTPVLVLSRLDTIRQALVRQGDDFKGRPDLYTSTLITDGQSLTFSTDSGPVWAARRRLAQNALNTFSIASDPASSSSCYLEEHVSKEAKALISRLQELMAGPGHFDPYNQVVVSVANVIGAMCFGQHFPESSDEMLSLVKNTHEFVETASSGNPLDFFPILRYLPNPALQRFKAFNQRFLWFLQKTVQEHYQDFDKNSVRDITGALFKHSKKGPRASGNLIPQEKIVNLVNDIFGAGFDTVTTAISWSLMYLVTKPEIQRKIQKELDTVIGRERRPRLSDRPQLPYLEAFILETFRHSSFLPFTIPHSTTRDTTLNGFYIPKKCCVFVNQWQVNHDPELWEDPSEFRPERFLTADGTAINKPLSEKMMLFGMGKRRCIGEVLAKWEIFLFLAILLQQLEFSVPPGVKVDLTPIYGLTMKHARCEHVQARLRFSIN
Nature of the data set: in vitro. To be noted: liver microsomes, probe phenacetin. Background: Liver microsomes are vesicles of endoplasmic reticulum, rich in cytochrome P450 enzymes.

Data set [5] addresses Voltage-gated inwardly rectifying potassium channel KCNH2 (Homo sapiens, UniProt Q12809). Nature of the data set: Inhibition of human ERG expressed in CHO cells by automated patch-clamp assay. Format: cell-based. Summed up: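 Read-out is an IC50 in µM for hERG inhibition, measured by automated patch-clamp on CHO cells.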
Another data set concerns the target CYP2C9 (Homo sapiens, UniProt P11712). Nature of the data set: in vitro. To be noted: liver microsomes, probe tolbutamide.
Data set [6] addresses T3, 5-hydroxytryptamine receptor 2B (Homo sapiens, UniProt P41595). Nature of the data set: Agonist activity at human 5-HT2B receptor expressed in Flp-IN HEK293 cells assessed as induction of calcium flux up to 10 uM measured every second for 5 mins by Fluo-4 dye based FLIPR assay. In kind it is cell-based. To be noted: hek293, 5 min.
Data set [7] has as its system Mus musculus. Nature of the data set: Antipsychotic activity in PCP-induced hyperactivity C57BL/6J mouse model assessed as reduction in PCP-induced hyper-locomotion at 10 to 20 mg/kg, ip preincubated for 15 mins followed by PCP addition measured after 60 mins. Format: functional, organism-based. In a few lines: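 Male C57BL/6J mice, 9–10 weeks old. […] PCP 5 mg/kg followed, with activity recorded a further 60 min. Read-out was total distance from infrared beam breaks, analysed by one-way ANOVA.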

The target in data set [8] is T3, 5-hydroxytryptamine receptor 2B. Nature of the data set: Displacement of [3H]-LSD from human 5-HT2B receptor expressed in HEKT cells after 90 mins by scintillation counting method. Format: cell-based.
Data set [9] addresses T1, 5-hydroxytryptamine receptor 2C (Homo sapiens). Nature of the data set: Agonist activity at human 5-HT2C-INI receptor isoform expressed in Flp-IN HEK293 cells assessed as induction of Gq-mediated calcium flux measured every second for 5 mins by Fluo-4 dye based FLIPR assay relative to serotonin. Format: functional, cell-based.
The test system of data set [10] is Mus musculus. Nature of the data set: Toxicity in C57BL/6J mouse assessed as reduction in baseline locomotive activity at 10 to 20 mg/kg, ip after 15 mins. In kind it is organism-based. To be noted: in vivo.
For data set [11], the target named is 5-HT2A receptor (Rattus norvegicus, UniProt P14842). Nature of the data set: Agonist activity at rat 5-HT2A receptor expressed in African clawed frog oocytes assessed as increase in current amplitude relative to 5-HT. In kind it is cell-based. To be noted: African clawed frog oocytes expressing rat 5-HT2A receptor.
Data set [12] has as its target T4, 5-hydroxytryptamine receptor 2C (Rattus norvegicus, UniProt P08909).
T4 sequence (P08909 whole entry): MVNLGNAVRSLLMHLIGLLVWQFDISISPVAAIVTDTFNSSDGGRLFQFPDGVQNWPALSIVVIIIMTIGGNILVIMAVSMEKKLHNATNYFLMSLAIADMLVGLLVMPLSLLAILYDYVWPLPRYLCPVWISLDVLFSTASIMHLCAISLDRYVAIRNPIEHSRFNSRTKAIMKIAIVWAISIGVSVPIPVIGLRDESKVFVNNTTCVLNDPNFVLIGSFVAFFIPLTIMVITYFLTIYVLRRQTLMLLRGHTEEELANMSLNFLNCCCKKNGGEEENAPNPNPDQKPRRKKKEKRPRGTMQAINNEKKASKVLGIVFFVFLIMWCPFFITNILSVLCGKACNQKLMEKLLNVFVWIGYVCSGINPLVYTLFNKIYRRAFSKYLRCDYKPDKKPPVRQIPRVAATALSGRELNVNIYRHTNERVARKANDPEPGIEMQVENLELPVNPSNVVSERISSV
Nature of the data set: Agonist activity at rat 5-HT2C receptor expressed in African clawed frog oocytes assessed as increase in current amplitude. In kind it is cell-based.

T3 sequence (P41595 whole entry): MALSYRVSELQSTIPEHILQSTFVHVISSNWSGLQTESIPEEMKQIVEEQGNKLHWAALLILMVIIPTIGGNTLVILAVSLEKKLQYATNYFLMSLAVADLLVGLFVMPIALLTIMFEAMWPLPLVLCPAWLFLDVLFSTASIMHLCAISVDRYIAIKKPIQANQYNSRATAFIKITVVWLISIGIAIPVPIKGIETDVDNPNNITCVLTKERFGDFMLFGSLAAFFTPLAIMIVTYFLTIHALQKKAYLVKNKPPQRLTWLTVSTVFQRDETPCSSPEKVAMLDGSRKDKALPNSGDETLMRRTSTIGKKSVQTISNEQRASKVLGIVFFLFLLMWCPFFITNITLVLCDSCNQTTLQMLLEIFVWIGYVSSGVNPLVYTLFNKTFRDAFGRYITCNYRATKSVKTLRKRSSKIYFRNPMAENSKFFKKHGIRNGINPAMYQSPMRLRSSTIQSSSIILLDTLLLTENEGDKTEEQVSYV
5-HT2A receptor (Rattus norvegicus, UniProt P14842), sequence (P14842 whole entry): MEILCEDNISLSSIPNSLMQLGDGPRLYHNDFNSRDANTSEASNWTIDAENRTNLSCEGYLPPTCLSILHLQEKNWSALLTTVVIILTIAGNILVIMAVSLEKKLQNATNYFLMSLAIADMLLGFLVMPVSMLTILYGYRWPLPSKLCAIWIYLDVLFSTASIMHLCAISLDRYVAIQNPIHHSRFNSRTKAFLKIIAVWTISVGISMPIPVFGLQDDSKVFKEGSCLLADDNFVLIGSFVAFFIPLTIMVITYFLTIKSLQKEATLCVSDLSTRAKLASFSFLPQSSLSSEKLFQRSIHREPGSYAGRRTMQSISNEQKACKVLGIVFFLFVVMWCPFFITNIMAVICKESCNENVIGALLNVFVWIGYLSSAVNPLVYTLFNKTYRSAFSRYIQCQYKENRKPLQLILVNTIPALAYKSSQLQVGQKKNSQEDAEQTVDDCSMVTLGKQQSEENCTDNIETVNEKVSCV
CYP3A4, sequence (P08684 whole entry): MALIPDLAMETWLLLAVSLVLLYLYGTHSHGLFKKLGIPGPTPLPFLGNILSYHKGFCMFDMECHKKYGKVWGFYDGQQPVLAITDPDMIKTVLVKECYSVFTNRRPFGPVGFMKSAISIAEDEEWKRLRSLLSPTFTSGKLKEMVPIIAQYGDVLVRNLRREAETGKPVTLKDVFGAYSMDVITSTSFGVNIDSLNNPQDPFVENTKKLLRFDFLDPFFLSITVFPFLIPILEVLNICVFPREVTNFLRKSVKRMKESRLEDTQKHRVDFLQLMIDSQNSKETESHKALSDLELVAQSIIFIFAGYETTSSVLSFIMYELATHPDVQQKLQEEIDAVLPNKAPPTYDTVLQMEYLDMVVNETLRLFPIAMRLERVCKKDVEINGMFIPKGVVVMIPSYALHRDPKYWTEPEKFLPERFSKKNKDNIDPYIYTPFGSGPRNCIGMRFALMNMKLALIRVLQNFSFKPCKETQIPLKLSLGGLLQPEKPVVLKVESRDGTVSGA
Voltage-gated inwardly rectifying potassium channel KCNH2, sequence (Q12809 whole entry): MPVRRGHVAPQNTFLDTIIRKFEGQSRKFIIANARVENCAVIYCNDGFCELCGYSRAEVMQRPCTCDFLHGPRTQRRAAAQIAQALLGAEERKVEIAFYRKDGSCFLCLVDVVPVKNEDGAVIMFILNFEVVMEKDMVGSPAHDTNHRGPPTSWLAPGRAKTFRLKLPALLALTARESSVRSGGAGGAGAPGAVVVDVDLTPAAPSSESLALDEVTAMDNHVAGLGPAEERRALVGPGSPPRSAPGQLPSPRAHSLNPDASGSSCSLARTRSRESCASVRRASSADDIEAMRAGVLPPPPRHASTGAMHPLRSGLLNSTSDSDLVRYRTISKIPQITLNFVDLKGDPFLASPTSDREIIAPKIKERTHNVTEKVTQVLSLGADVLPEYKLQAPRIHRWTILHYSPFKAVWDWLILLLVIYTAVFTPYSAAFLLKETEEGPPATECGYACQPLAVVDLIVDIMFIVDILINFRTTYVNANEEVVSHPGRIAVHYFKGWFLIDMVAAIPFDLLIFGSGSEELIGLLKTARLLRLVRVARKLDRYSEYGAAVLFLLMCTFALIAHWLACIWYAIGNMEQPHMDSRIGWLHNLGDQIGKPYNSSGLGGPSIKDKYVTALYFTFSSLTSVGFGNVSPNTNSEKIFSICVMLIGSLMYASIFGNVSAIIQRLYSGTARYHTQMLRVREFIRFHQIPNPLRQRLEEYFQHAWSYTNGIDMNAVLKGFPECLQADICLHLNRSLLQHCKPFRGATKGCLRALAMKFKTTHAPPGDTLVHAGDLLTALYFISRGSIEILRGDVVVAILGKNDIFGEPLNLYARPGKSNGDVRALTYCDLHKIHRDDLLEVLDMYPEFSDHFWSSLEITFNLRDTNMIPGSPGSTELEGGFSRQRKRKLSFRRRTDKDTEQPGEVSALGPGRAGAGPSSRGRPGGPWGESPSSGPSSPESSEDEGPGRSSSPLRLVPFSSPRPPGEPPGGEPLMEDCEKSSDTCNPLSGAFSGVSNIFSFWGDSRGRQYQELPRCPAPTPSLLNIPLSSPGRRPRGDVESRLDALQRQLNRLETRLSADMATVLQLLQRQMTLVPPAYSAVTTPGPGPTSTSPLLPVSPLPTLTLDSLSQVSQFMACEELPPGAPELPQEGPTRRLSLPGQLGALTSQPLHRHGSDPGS
CYP2C9, sequence (P11712 whole entry): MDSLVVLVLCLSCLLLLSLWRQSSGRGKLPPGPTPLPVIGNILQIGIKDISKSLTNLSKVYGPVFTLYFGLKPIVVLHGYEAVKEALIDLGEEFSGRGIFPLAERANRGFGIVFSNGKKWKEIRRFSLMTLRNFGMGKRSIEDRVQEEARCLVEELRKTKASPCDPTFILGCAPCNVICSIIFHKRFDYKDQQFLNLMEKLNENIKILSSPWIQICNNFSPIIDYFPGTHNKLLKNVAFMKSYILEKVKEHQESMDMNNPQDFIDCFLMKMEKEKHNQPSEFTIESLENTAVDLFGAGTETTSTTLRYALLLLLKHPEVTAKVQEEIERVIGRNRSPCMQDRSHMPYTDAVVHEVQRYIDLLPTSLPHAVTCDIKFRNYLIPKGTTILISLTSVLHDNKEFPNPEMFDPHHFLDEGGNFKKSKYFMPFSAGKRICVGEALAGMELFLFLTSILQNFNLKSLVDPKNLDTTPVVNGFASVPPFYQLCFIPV
5-HT2A receptor (Homo sapiens, UniProt P28223), sequence (P28223 whole entry): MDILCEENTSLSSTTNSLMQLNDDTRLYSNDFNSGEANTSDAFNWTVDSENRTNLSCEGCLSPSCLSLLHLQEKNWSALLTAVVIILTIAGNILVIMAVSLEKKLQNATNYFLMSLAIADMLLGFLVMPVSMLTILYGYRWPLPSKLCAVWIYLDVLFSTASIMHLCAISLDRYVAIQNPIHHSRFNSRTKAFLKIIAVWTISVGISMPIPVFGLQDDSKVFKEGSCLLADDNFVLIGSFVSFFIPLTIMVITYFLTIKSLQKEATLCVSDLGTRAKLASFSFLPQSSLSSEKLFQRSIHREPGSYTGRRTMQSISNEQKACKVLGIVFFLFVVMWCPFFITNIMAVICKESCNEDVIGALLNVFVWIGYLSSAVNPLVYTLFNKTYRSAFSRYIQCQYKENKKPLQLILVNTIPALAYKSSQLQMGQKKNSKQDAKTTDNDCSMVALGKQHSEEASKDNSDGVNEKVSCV
CYP2D6, sequence (P10635 whole entry): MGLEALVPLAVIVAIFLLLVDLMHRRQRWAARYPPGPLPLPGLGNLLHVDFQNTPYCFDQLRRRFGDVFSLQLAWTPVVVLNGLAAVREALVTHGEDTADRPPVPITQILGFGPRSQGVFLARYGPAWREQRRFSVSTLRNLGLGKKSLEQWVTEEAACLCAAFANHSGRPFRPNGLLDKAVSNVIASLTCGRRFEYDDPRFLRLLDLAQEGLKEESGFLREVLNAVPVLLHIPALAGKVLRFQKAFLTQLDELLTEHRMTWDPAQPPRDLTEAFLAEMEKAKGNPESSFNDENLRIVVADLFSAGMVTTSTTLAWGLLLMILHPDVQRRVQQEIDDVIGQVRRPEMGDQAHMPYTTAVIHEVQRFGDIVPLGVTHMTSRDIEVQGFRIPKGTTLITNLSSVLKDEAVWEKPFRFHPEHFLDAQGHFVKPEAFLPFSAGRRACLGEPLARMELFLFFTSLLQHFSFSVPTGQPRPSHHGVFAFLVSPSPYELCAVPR

Regarding `COc1ccccc1CNC[C@H]1C[C@@H]1c1cc(F)ccc1OC.Cl`, the outcome with Mus musculus [1] was Active. In addition, the Emax (usually the size of the effect at its maximum, as opposed to the concentration needed) in data set [2] is 43%; in data set [9], 92%. For the same compound, the inhibition – broadly, the drop in the measured response relative to a control, in per cent – at 10 µM was 85.6% at CYP3A4, 68.9% on CYP2D6, 20.5% against CYP1A2 and 9.3% against CYP2C9. In addition, the outcome in the data set on Mus musculus [3] and in the data set on Mus musculus [7] was inactive. The Emax at 5 min on 5-HT2A receptor [4] worked out at 63%. In addition, in [5], the IC50 (in general, the concentration that inhibits the measured activity by half) came out at 1400 nM. Also, the Activity entry was “Not Active” in data set [6] and “Non-Toxic” in the data set on Mus musculus [10]. The affinity in data set [8] corresponds to a Ki of 411 nM.

Turning to `COc1cc(CC(C)N)c(OC)cc1I` (stereo unspecified), on 5-HT2A receptor [11], the Emax amounted to 46%. The 50% effective concentration (EC50) (commonly the concentration at which the effect is half-maximal) in [12] was 178 nM.

(Values after ChEMBL document CHEMBL4011649 (J Med Chem, 2017).)
